Screens: PubChem, several laboratories
ROMK mod: ROMK potassium channel modulators, primary screen, cell-based, thallium flux, MLSMR library | ATP-sensitive inward rectifier potassium channel 1 (Homo sapiens), P48048 | Tet-inducible ROMK, thallium flux fluorescence; actives lie on both sides | B-score at 10 µM | 130,000 compounds, 2% hits | AID 1918, 2009;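 active means signal ratio slope over the read window, or its plate-corrected B-score, at least 3 SD from the plate mean, either direction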;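 further: B-score of the F/F0 ratio slope over 7 to 12 s after thallium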
Target sequence (P48048 whole entry, looked up): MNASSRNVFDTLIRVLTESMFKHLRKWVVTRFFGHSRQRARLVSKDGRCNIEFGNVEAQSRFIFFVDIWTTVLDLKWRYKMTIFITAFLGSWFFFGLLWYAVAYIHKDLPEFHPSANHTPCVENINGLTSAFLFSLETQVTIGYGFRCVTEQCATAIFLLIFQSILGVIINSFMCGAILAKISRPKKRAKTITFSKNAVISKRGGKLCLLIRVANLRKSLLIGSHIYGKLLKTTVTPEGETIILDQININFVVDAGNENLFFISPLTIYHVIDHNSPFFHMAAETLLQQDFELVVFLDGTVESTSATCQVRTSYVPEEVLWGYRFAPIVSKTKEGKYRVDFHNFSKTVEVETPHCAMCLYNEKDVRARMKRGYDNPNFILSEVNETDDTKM
Diaph act CS: compounds boosting diaphorase resazurin reduction – biochemical, uHTS, resorufin fluorescence, counter-screen for diaphorase-coupled primary assays, primary screen; Diaphorase/resazurin coupled assay, 16 min; stronger effect = higher value; 1 = vehicle wells, 0 = NADH-free wells; activation factor at 20 µM; 190,000 compounds, 0.005% hits;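 active means diaphorase activity raised at least twofold by the compound at 20 µM; inactive means activation factor below 2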
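Measured by – red resorufin fluorescence at 544/590 nm excitation/emission · Test system – Clostridium kluyveri diaphorase, purified enzyme · Incubation – reaction time 16 min, room temperature · Buffer or medium – 50 mM HEPES pH 7.4 with 4.542 mM MgCl2, 0.005% Tween 20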
L major viab: Leishmania major promastigote growth inhibition, primary screen; Leishmania major promastigotes, resazurin fluorescence viability; inhibition, % at 10 µM; 200,000 compounds, 9% hits; in the data active means inhibition above about 50%;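 further: promastigotes grown with compound for 44 hours at 28 °C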
Diaph inh CS: diaphorase inhibitors and chemical oxidizers, primary screen, counter-screen for diaphorase-coupled primary assays, biochemical, uHTS, resorufin fluorescence. diaphorase resazurin-to-resorufin fluorescence, NADH, 16 min; bacterial (C. kluyveri) enzyme, not human. inhibition, % at 20 µM. 190,000 compounds, 0.69% hits;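 active means primary screen inhibition at 20 µM above a set limit, cut at about 50% in these data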
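Assay system – diaphorase enzyme from Clostridium kluyveri · Amount – diaphorase 0.14 U/mL (working solution) · Times – reaction incubation of 16 min at room temperature · Controls – No-NADH positive control and DMSO neutral control · Signal – resorufin fluorescence 544/590 nm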
WT yeast gro inh: growth inhibition of WT strain, primary screen, mitochondrial fusion inhibitor project, WT and mutant strains, chemical genetic | inhibition, % at 10 µM | mitochondrial fusion phenotypic screen | 190,000 compounds, 2.1% hits; in the data active means inhibition above about 58%; tested in S. cerevisiae
Cl transport mod: KCC2 cotransporter modulators, thallium flux, primary screen, cell-based, HEK293 KCC2, FluoZin-2 fluorescence, MLSMR | Solute carrier family 12 member 5 (Homo sapiens), Q9H2X9 | 190,000 compounds, 2.2% hits | AID 1456, 2008 | B-score of Tl+ flux slope (higher = more flux/activation; lower = inhibition) at 10 µM | KCC2 cells, thallium flux FluoZin-2 fluorescence;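 active means thallium flux slope and its plate-corrected score both differing from the plate sample mean at a set confidence after two filtering rounds, in either direction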;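 further: slope of fluorescence scaled to starting intensity during 10 to 20 s after thallium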
KCC2 secondary: KCC2 modulators in sodium-free buffer, confirmation, cell-based, HEK293 KCC2, thallium flux, secondary assay | shares compounds with Cl transport mod | FluoZin2 fluorescence; stronger effect = higher value | normalised thallium flux (F/F0 slope) at 10 µM | 3,700 compounds, 15% hits | AID 1713, 2009;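 active means thallium flux slope above the same plate's solvent-only control mean plus 3 SD; inconclusive means the two replicate wells disagree; inactive means no significant difference from solvent-only control wells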
KCC2 bumet counter: thallium flux persisting under bumetanide in KCC2 cells, confirmation, counter-screen for KCC2 modulator project, cell-based, HEK293 KCC2, FluoZin2, secondary assay 3; shares compounds with Cl transport mod; HEK293-KCC2 + bumetanide/ouabain; stronger effect = higher value; normalized thallium flux at 10 µM; 3,700 compounds, 49% hits;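 active means thallium entry rate above the same plate's blocked-transporter control wells by more than 3 SD; inconclusive means the two repeat wells disagree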;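 further: raw slope of fluorescence over initial fluorescence between 10 and 20 s after thallium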
KCC2 secondary2: KCC2 modulators without ouabain present, confirmation, cell-based, HEK293 KCC2, thallium flux, FluoZin2, secondary assay 2; normalized thallium flux at 10 µM; thallium flux FluoZin2 fluorescence; actives lie on both sides; F/F0 rise rate, 10–20 s post-thallium; shares compounds with Cl transport mod; 3,700 compounds, 23% hits; AID 1715, 2009;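 active means thallium flux slope more than 3 SD above or below the plate's solvent-only control mean, mostly below; inconclusive means the two repeat wells disagreed; inactive means no significant shift from solvent-only controls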
HEK counter1: thallium flux modulation in parental HEK cells, confirmation, counter-screen for KCC2 modulator project, cell-based, counterscreen 1 | shares compounds with Cl transport mod | HEK293 parental cells, thallium flux FluoZin2, ouabain; baseline-ratio fluorescence slope, 10–20 s after thallium | thallium flux rate (normalised fluorescence) at 10 µM | 3,700 compounds, 46% hits;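 active means thallium flux rate significantly above the same plate's solvent-only control wells, beyond their mean plus 3 SD; inconclusive means the two replicate wells gave conflicting results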
KCC2 ouabain: KCC2 inhibitors and activators, ouabain retest, confirmation, HEK-KCC2 cells; HEK293-KCC2, thallium flux FluoZin2 fluorescence; bidirectional: low = inhibitor, high = activator; shares compounds with Cl transport mod; 3,700 compounds, 48% hits; raw Tl+ flux slope (below DMSO = inhibition, above = activation) at 10 µM;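 active means thallium flux slope beyond 3 SD from same-plate DMSO control mean in most replicates, usually higher, sometimes lower; inconclusive means repeat tests gave conflicting results; inactive means no significant difference from controls in most replicates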;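 further: slope of initial-normalized fluorescence between seconds 10 and 20 after thallium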
HEK293 Tl flux2: native HEK Tl+ uptake effects, second counter-screen – HEK cells, counterscreen 2, counter-screen for KCC2 modulator project, confirmation; shares compounds with Cl transport mod; HEK293 parental, thallium flux FluoZin-2 fluorescence slope; thallium flux slope at 10 µM; 3,700 compounds, 33% hits;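 active means thallium flux slope above the same plate's solvent-control mean plus 3 SD in both duplicate wells; inconclusive means duplicate wells that disagreed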;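 further: run without ouabain in cells lacking the KCC2 cotransporter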
Large screens that a line does not name were inactive (follow-up assays come after a bar, where shown). An excerpt weighted towards active compounds, which were near 12% of everything screened.

CC1=NN(c2nc3ccccc3s2)C(O)(C(F)(F)F)C1 (stereo not given)	Cl transport mod 5.8 (no result: Diaph act CS, L major viab, Diaph inh CS, WT yeast gro inh) | KCC2 secondary inactive | KCC2 bumet counter 0.011 | KCC2 secondary2 inactive | HEK counter1 0.012 | KCC2 ouabain inconclusive | HEK293 Tl flux2 0.013
CC(C)(C)n1[nH]c2c3c(ccc2c1=O)C(=O)c1ccccc1C3=O	L major viab 95.3 (no result: WT yeast gro inh, Cl transport mod) | KCC2 secondary inactive | KCC2 bumet counter inactive | KCC2 secondary2 inactive | HEK counter1 inactive | KCC2 ouabain inactive | HEK293 Tl flux2 inactive
CC1CCN(c2ccc(C(=O)N3CCOCC3)cc2[N+](=O)[O-])CC1	none (no result: ROMK mod, Cl transport mod)
Cc1cccc(C)c1NC(=S)N=Nc1c(O)n(C)c2ccc(S(=O)(=O)N3CCOCC3)cc12	Cl transport mod 4.4 | KCC2 secondary inactive | KCC2 bumet counter 0.027 | KCC2 secondary2 inactive | HEK counter1 0.012 | KCC2 ouabain inactive | HEK293 Tl flux2 0.012
CCOC(=O)C1=C(N)Oc2c(oc(CO)cc2=O)C1c1ccc(F)cc1 (stereo not given)	none (no result: ROMK mod)
Cc1cc([N+](=O)[O-])cc(/C=N/n2c(C)nc3ccccc3c2=O)c1O	Cl transport mod -3.3 (no result: Diaph act CS, L major viab, Diaph inh CS, WT yeast gro inh) | KCC2 secondary inactive | KCC2 bumet counter inconclusive | KCC2 secondary2 inactive | HEK counter1 inactive | KCC2 ouabain inconclusive | HEK293 Tl flux2 inactive
O=C1OC(c2ccc(Cl)cc2)/C(=C(/O)c2ccccc2)C1=O (stereo not given)	none (no result: ROMK mod)
COc1ccc2c(c1)O[C@@H](c1cccc(C(F)(F)F)c1)[C@H](OC(=O)NCCc1ccc(OC)c(OC)c1)C2=O	Cl transport mod 38 | KCC2 secondary inactive | KCC2 bumet counter 0.028 | KCC2 secondary2 inconclusive | HEK counter1 0.029 | KCC2 ouabain 0.037 | HEK293 Tl flux2 0.022
NC(=O)c1ccsc1NC(=O)c1ccc(S(=O)(=O)N2CCCCC2)cc1	none (no result: ROMK mod)
O=C(O)c1cc(N/N=C/c2ccc(N3CCOCC3)s2)ccc1Cl	none
COc1ccc(-c2cc(CCCC(=O)NCCc3cc(OC)ccc3OC)no2)cc1	Cl transport mod -4.7 (no result: WT yeast gro inh) | KCC2 secondary inactive | KCC2 bumet counter inactive | KCC2 secondary2 inactive | HEK counter1 inactive | KCC2 ouabain inactive | HEK293 Tl flux2 inactive
Cc1c(N(C(=O)CNC(=O)c2ccccc2)C2(C(=O)NC3CCCCC3)CCCCC2)c(=O)n(-c2ccccc2)n1C	none
Cc1c(Cl)cccc1NC(=S)N=Nc1c(O)n(CN2CCOCC2)c2ccccc12	L major viab 98.1, Cl transport mod 47.8 | KCC2 secondary 0.0162 | KCC2 bumet counter 0.0516 | KCC2 secondary2 inactive | HEK counter1 0.0383 | KCC2 ouabain 0.0559 | HEK293 Tl flux2 0.0134
Cc1ccc(-n2nc(C(=O)O)cc2-c2ccc(Cl)cc2)cc1	Cl transport mod -3.7 | KCC2 secondary inactive | KCC2 bumet counter inactive | KCC2 secondary2 inactive | HEK counter1 inactive | KCC2 ouabain 0.017 | HEK293 Tl flux2 inactive
CCN(CC)CCN(Cc1cc2cc(C)cc(C)c2[nH]c1=O)C(=S)NCc1ccco1	none
CC(=O)Nc1ccc(S(=O)(=O)Nc2c(C)nn(-c3ccccc3)c2C)cc1	none (no result: ROMK mod, Cl transport mod) | KCC2 secondary inactive | KCC2 bumet counter inactive | KCC2 secondary2 inactive | HEK counter1 inconclusive | KCC2 ouabain inactive | HEK293 Tl flux2 inactive
COc1ccc(C2/C=C\CN(CC3CC3)CC(=O)N2Cc2ccc(F)cc2)cc1 (stereo not given)	Cl transport mod -3.44 (no result: ROMK mod, Diaph act CS, L major viab, Diaph inh CS, WT yeast gro inh) | KCC2 secondary inactive | KCC2 bumet counter inactive | KCC2 secondary2 inactive | HEK counter1 inactive | KCC2 ouabain 0.0169 | HEK293 Tl flux2 inactive
O=C(NCCc1ccccc1)c1nc2nc(-c3cccs3)cc(C(F)(F)F)n2n1	Cl transport mod -2.53 | KCC2 secondary inactive | KCC2 bumet counter inactive | KCC2 secondary2 inactive | HEK counter1 inactive | KCC2 ouabain inactive | HEK293 Tl flux2 inactive
Cc1ccc2c(C)nc(Nc3nc(CSc4nnc(C)s4)cc(=O)[nH]3)nc2c1	none (no result: ROMK mod) | KCC2 secondary inactive | KCC2 bumet counter inactive | KCC2 secondary2 inactive | HEK counter1 inactive | KCC2 ouabain inactive | HEK293 Tl flux2 inconclusive
CSc1ccc(S(=O)(=O)NCCSc2ccccn2)cc1	none
S=C(NCc1ccco1)Nc1ccc(Br)cc1Cl	Cl transport mod 4 | KCC2 secondary inactive | KCC2 bumet counter 0.011 | KCC2 secondary2 inactive | HEK counter1 0.0093 | KCC2 ouabain inactive | HEK293 Tl flux2 inconclusive
Cc1ccc(NC2=C(N3CCOCC3)C(=O)c3ccccc3C2=O)cc1	none (no result: ROMK mod, Cl transport mod) | KCC2 secondary inactive | KCC2 bumet counter inactive | KCC2 secondary2 0.026 | HEK counter1 inactive | KCC2 ouabain inconclusive | HEK293 Tl flux2 inactive
CCCCOc1ccc(CSCCNC(=S)Nc2ccccc2)cc1	none (no result: ROMK mod)
CC(C)C(=O)N/N=C/c1ccc(OCc2ccccc2)cc1	Cl transport mod -4.66 (no result: ROMK mod) | KCC2 secondary inactive | KCC2 bumet counter inactive | KCC2 secondary2 inactive | HEK counter1 inactive | KCC2 ouabain inconclusive | HEK293 Tl flux2 inactive
COc1ccc(/C=C2\SC(=N)N(c3nccs3)C2=O)cc1OC	L major viab 97, Cl transport mod 4.6 (no result: ROMK mod) | KCC2 secondary inactive | KCC2 bumet counter 0.032 | KCC2 secondary2 inactive | HEK counter1 0.022 | KCC2 ouabain 0.029 | HEK293 Tl flux2 0.019
